Screening results as filed in PubChem BioAssay.
Rows were chosen to be rich in hits. Some 1.2% of all compounds tested hit in one or more screens of this group.
PP1 counter: blocks human PP1-alpha phosphatase, a PP5 counter-screen | AID 2235 | purified PP1alpha, OMFP fluorescence | actives 0.9% (n = 320,000) | inhibition, % at 6.7 µM | P62136;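 active = inhibition above the mean inhibition of all tested compounds plus 3 SD, computed separately for each screening campaign, cut at about 15% in these data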
PP5 primary: blocks human protein phosphatase 5 activity; P53041; purified PP5c, OMFP substrate fluorescence; inhibition, % at 6.7 µM; actives 0.18% (n = 320,000);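 active = inhibition above the campaign's mean inhibition across all tested compounds plus 3 SD, cut at about 9.5% in these data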
proCasp3 act: activators of human procaspase-3; recombinant procaspase-3 D3A, Ac-DEVD-pNA absorbance 405 nm; activation, % at 8.5 µM; actives 0.11% (n = 330,000); AID 463141;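 active = activation above the mean of all tested compounds plus 3 SD, cut at about 21% in these data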
Target sequence (P42574 whole entry D9A/D28A/D175A): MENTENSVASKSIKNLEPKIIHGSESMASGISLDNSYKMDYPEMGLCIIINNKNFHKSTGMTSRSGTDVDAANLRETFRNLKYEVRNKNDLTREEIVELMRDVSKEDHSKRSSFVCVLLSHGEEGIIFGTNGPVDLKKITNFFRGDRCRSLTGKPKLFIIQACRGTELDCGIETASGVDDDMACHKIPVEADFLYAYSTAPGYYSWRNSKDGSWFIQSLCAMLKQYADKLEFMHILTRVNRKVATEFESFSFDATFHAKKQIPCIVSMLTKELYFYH
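Assay system – Procaspase-3 D3A mutant · Benchmarks – DMSO low control, extra-enzyme high control · Technique – 405 nm absorbance of p-nitroaniline, reads at 0 and 120 min · Doses – 8.5 µM nominal · Measure – % activation between DMSO and enzyme-spiked controls · Also added – Ac-DEVD-pNA chromogenic peptide substrate · Schedule – 1 h compound preincubation, 2 h substrate hydrolysis at 25 °C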
procasp7 counter: activates human procaspase-7, counter-screen for procaspase-3 activators | P55210 | actives 0.093% (n = 330,000) | activation, % at 8.5 µM | recombinant procaspase-7, Ac-DEVD-pNA absorbance 405 nm; D23A/D198A/D206A triple mutant, cannot self-cleave; scale: DMSO 0, 5 µM enzyme 100;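 active = percent activation above the screen-wide mean plus 3 SD, cut at about 25% in these data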
Target sequence (P55210 whole entry D23A/D198A/D206A): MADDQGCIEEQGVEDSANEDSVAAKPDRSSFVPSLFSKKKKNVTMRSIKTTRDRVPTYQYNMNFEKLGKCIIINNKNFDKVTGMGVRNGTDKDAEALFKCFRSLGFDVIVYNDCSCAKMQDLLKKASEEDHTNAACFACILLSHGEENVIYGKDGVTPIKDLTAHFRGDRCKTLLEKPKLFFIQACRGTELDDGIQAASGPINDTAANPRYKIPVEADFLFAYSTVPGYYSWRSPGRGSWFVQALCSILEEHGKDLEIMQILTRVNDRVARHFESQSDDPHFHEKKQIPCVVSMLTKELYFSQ
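Material: Procaspase-7 triple mutant (PC-7 D3A) | Quantity: 2 µM procaspase-7 mutant as dispensed | Reagent: DEVD-pNA substrate | Times: 1 h preincubation, 2 h reaction | Technique: 405 nm absorbance of p-nitroaniline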
Each line names hits and unclear results; the compound was inactive in the other large screens.

Cc1cccc(Cc2cnc(N3C(=N)SC(c4ccccc4)C3=O)s2)c1 (stereo unspecified)	PP1 counter 15
COc1cccc(Oc2cn[nH]c2-c2ccc(OC)cc2O)c1	none
Cc1ccccc1COc1ccc(/C(O)=C2/C(=O)C(=O)N(CCCn3ccnc3)C2c2ccco2)cc1 (stereo unspecified)	PP1 counter 17.5
Cc1cccc(/C=N/NC(=O)c2ccc(NC(=O)c3ccc(F)cc3)cc2)n1	none
COc1ccc(C2C(C#N)=C3NC(=O)c4c(sc5c4CCCCC5)N3C3=C2C(=O)CC(C)(C)C3)cc1 (stereo unspecified)	PP1 counter 16
CC(=O)N/C(=C\c1ccccc1)C(=O)OCC(=O)N(C)C1CCS(=O)(=O)C1 (stereo unspecified)	none (no result: PP1 counter, PP5 primary)
CC1CCCN(S(=O)(=O)c2ccc(C(=O)Nc3nnc(-c4ccco4)o3)cc2)C1 (stereo unspecified)	PP1 counter 17
Cc1cc(C(=O)N/N=C/c2ccc([N+](=O)[O-])o2)c(C)o1	none
CCCC(=O)Nc1nc2n(n1)C(c1ccccc1)CC(=O)N2 (stereo unspecified)	none
CCC1(C)NC(=O)N(CC(=O)Nc2cc(C)on2)C1=O (stereo unspecified)	none (no result: PP1 counter, PP5 primary)
CCN(CC(=O)Nc1cc(Cl)ccc1C)C(=O)c1oc2ccc(OC)cc2c1C	none
CCOC(=O)c1cccc(NC(=O)/C(=C\c2ccccc2)NC(=O)c2ccccc2Cl)c1	PP1 counter 16.7
COc1ccc(S(=O)(=O)N2CCC(C(=O)NCc3cccc(OC)c3)CC2)cc1	none
N#C/C(C(N)=O)=C1/CCCN1Cc1ccccc1	none
CCN(CC)C(=O)[C@H]1C[C@H](CC(=O)NC/C=C(\C)CCC=C(C)C)C(=O)N2CCc3c([nH]c4cc(CCC(=O)N(C)C)ccc34)[C@]12C	none (no result: PP1 counter, PP5 primary)
Cc1cccc(/C=N/NC(=O)c2ccc(NC(=O)c3ccc(Cl)cc3)cc2)n1	PP1 counter 15
Nc1ccc(N2CCCCC2)c2nonc12	PP1 counter 16.7, PP5 primary 11.0
O=C(Nc1ccc([N+](=O)[O-])cc1)Nc1ccc(OC(F)F)c(Cl)c1	PP1 counter 17.5
O=C(COc1ccc([N+](=O)[O-])cc1)Nc1cc(S(=O)(=O)N2CCCCC2)ccc1N1CCCCC1	none
Cc1ccc(OCc2nnc(SCC(=O)Nc3cccc4ccccc34)n2-c2ccccc2)cc1	PP1 counter 15
Cc1ccc(S(=O)(=O)N2CCOCC2)cc1NC(=O)Nc1ccc([N+](=O)[O-])cc1	none (no result: PP1 counter, PP5 primary)
O=C(CSc1nnc(SCc2cccc3ccccc23)s1)N/N=C/c1c[nH]c2ccccc12	none
Cc1ccc(S(=O)(=O)Nc2ccccc2C(=O)Nc2nc(-c3ccc(F)cc3)cs2)cc1	PP1 counter 16.7
O=C(c1ccc(-c2cc3ccccc3oc2=O)cc1)N1CCN(c2ccc(Cl)cc2[N+](=O)[O-])CC1	PP1 counter 16
CC1(C)S[C@@H]2[C@H](NC(=O)COc3ccccc3)C(=O)N2C1C(=O)OCc1cc2ccccc2n1S(=O)(=O)c1ccccc1 (stereo partly specified)	PP1 counter 25.2
Nc1ccc(O)c(C(=O)O)c1	none
Cn1nc(-c2ccccn2)nc2c(=O)n(C)c(=O)nc1-2	PP1 counter 41, PP5 primary 17
COc1cccc(C2C(C(=O)c3cc4ccccc4o3)=C(O)C(=O)N2c2cc(C)on2)c1 (stereo unspecified)	PP1 counter 25
Cc1nnc(SCc2ccc(F)cc2Cl)s1	none
COc1ccccc1C1C(C(=O)c2cc3ccccc3o2)=C(O)C(=O)N1c1cc(C)on1 (stereo unspecified)	PP1 counter 19.9
Cc1ccc(C(=O)Nc2ccccc2C(=O)O)cc1S(=O)(=O)Nc1ccc(Br)cc1	PP1 counter 16.4
CC1(C)Cc2c(C#N)c(N3CCN(C(=O)c4ccccc4)CC3)nc(-c3ccco3)c2CS1	PP1 counter 15.5
N=C1S/C(=C\c2cccc3ccccc23)C(=O)N1c1ccc(F)cc1	PP1 counter 17
O=c1cc(O)c2c(=O)n(-c3ccccc3)c3c(c2o1)CCCCCC3	PP1 counter 17
CN(C(=O)CSc1ncnc2sc3c(c12)CCCC3)C1CCS(=O)(=O)C1 (stereo unspecified)	none (no result: PP1 counter, PP5 primary)
COC/C=C/C1=CC2=CC(=O)C(C)(OC(=O)c3cnc4ccccc4n3)C(=O)C2=CN1c1ccc(OC)cc1 (stereo unspecified)	PP1 counter 17.6
CC(C)(c1ccccc1)c1ccc(OCC(O)CNC2CCN(Cc3ccccc3)CC2)cc1 (stereo unspecified)	PP1 counter 16
Nc1nonc1-n1nnc(C(=O)N/N=C/c2cc(Cl)ccc2O)c1CN1CCCCCC1	PP1 counter 16.3
O=C(Nc1ccc(OC(F)F)c(Cl)c1)Nc1ccc2c(c1)OCO2	none
O=C(/C=C/c1cc[n+](CC(=O)c2ccc3cccc4c3c2CC4)cc1)c1ccc2cccc3c2c1CC3	PP1 counter 46.2, PP5 primary 11.6
Cc1ccccc1OCc1nnc(SCC(=O)Nc2ccc3c(c2)OCO3)n1C	none
CCOC(=O)c1ccccc1NC(=O)CSc1nc2ccccc2c(=O)n1CCCN1CCOCC1	none (no result: PP1 counter, PP5 primary)
CCOc1ccc(OCC(O)CNC2CCN(Cc3ccccc3)CC2)cc1 (stereo unspecified)	none
COc1ccc(C(=O)CCC(=O)N2CCN(c3ccc([N+](=O)[O-])cc3)CC2)cc1	PP1 counter 16
Cc1ccc(S(=O)(=O)N2[C@@H](c3ccc(Br)cc3)C(C(=O)O)=CC[C@H]2c2cccs2)cc1	none (no result: PP1 counter, PP5 primary)
O=C(O[C@H]1[C@H](Oc2ccccc2COC(=O)C2(O)C=CCCC2=O)O[C@H](CO)[C@@H](O)[C@@H]1O)c1ccccc1 (stereo partly specified)	none
CCCn1c(N)c(C(=O)COC(=O)CNC(=O)c2ccccc2OCC)c(=O)[nH]c1=O	none
COc1ccc(-c2nc(-c3ccccn3)ncc2S(C)(=O)=O)cc1	none
Cc1ccc(S(=O)(=O)N2CCOCC2)cc1NC(=O)CSc1nnc(NC2CC2)s1	none
Cc1ccc(-c2cc(C(=O)NCCN3CCOCC3)c3ccccc3n2)o1	none
CSc1nc(=S)n(-c2ccc([N+](=O)[O-])cc2)c(C)c1C(C)=O	none
CCC1CCCCN1S(=O)(=O)c1ccc(C(=O)Nc2nnc(C3=COCCO3)o2)cc1 (stereo unspecified)	PP1 counter 17
Oc1c(C(c2cccs2)N2CCN(c3ccccc3)CC2)ccc2cccnc12 (stereo unspecified)	PP1 counter 19
